In ChEMBL document CHEMBL1125397, “Pyrazole-related nucleosides. Synthesis and antiviral/antitumor activity of some substituted pyrazole and pyrazolo[4,3-d]-1,2,3-triazin-4-one nucleosides” (1992):

Assays:
[1] = system: H9; test: Compound concentration required to reduce by 50% the number of H9 cells chronically infected with the HIV-1 (H9/IIIB) after three cell cycles; type: functional; conditions: Homo sapiens, read-out: ID50 (the source's name)
How it was run: (§1)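 Suspension cultures seeded at 1×10^5 cells/mL in RPMI-1640 with 10% FCS. Grown with a range of compound concentrations at 37 °C for 72 h, then counted on a Coulter counter. Growth is expressed as a percentage of untreated controls, and the 50% inhibitory dose is taken by linear regression. Mean of three separate experiments.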

[2] = system: Raji; test: Compound concentration required to reduce by 50% the number of human B (Raji)cells after three cell cycles; type: functional; conditions: read-out: ID50 (the source's name); how it was run: as §1
[3] = system: Vero; test: Concentration of compound required to reduce by 50% the number of african swine fever virus (ASFV) plaques in vero cells; type: functional; conditions: Chlorocebus sabaeus, read-out: ED50 (the source's name)
[4] = system: Vero; test: Concentration of compound required to reduce by 50% the number of vesicular stomatitis virus (VSV) plaques in vero cells; type: functional; conditions: Chlorocebus sabaeus, read-out: ED50 (the source's name)
[5] = Compound concentration required to reduce by 50% the number of T-MT4 lymphoblastoid cells after three cell cycles; type: functional; conditions: Homo sapiens; read-out: ID50 (the source's name); how it was run: as §1
[6] = system: Vero; test: Concentration of compound required to reduce by 50% the number of coxsackie virus plaques in vero cells; type: functional; conditions: Chlorocebus sabaeus, read-out: ED50 (the source's name)
[7] = system: C8166; test: Effective dose which reduces the HIV-1 yield in C8166 cells by 90%; type: functional, Homo sapiens
How it was run: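 C8166 cells at 1×10^8/mL infected with 1×10^5 CCID50 HIV-1 (from H9/IIIB supernatants) for 2 h at 37 °C, washed three times, then resuspended at 1×10^5/mL with compound for 3 days. Virus yield was measured by limiting-dilution end-point titration on C8166 (1:2 dilutions, four wells each, syncytia scored after 4 days, Reed–Muench CCID50/mL).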

[8] = Compound concentration required to reduce by 50% the number of T-C8166 lymphoblastoid cells after three cell cycles; type: functional; conditions: Homo sapiens; read-out: ID50 (the source's name); how it was run: as §1
[9] = Compound concentration required to reduce by 50% the number of T-H9 lymphoblastoid cells after three cell cycles; type: functional; conditions: Homo sapiens; read-out: ID50 (the source's name); how it was run: as §1
[10] = system: Vero; test: Concentration of compound required to reduce by 50% the number of polio virus plaques in vero cells; type: functional; conditions: Chlorocebus sabaeus, read-out: ED50 (the source's name)
[11] = system: Vero; test: Compound concentration required to reduce by 50% the number of fibroblast-like cells (Vero) after three cell cycles; type: functional; conditions: Chlorocebus sabaeus, read-out: ID50 (the source's name)
How it was run: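 Vero monolayers seeded at 1×10^5 cells/mL in DMEM with 10% newborn calf serum and left to adhere overnight. Medium with various compound concentrations was then added for 3 days at 37 °C. Cells were trypsinized and counted on a Coulter counter. The 50% dose comes from linear regression of percent growth against untreated controls. Mean of three experiments.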

[12] = system: Vero; test: Concentration of compound required to reduce by 50% the number of herpes simplex virus (HSV-1) plaques in vero cells; type: functional; conditions: Chlorocebus sabaeus, read-out: ED50 (the source's name)
[13] = system: L1210; test: Compound concentration required to reduce by 50% the number of murine lymphocytic leukemia (L1210) cells after three cell cycles; type: functional; conditions: Mus musculus, read-out: ID50 (the source's name)
How it was run: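 Mouse L1210 leukemia cells seeded at 1×10^5 cells/mL in RPMI-1640 with 10% FCS. Exposed to graded compound concentrations at 37 °C for 36 h, then counted on a Coulter counter. Growth is taken as a percentage of untreated controls, and the 50% dose is found by linear regression. Mean of three experiments.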

| Structure (SMILES) | IC50 [1] | IC50 [2] | EC50 [3] | EC50 [4] | IC50 [5] | EC50 [6] | ED90 [7] | IC50 [8] | IC50 [9] | EC50 [10] | IC50 [11] | EC50 [12] | IC50 [13] |
| --- | --- | --- | --- | --- | --- | --- | --- | --- | --- | --- | --- | --- | --- |
| NC(=O)c1ccn(C2O[C@H](CO)[C@@H](O)[C@H]2O)n1 (stereo partly specified) | > 1030 µM | 1030 µM | > 2050 µM | > 2050 µM | > 1030 µM | > 2050 µM | >900 µM | 900 µM | 1030 µM | > 2050 µM | > 1030 µM | > 2050 µM | > 1030 µM |
| NC(=O)c1nn(C2O[C@H](CO)[C@@H](O)[C@H]2O)cc1[N+](=O)[O-] (stereo partly specified) | > 1730 µM | > 1730 µM | > 1730 µM | > 1730 µM | 80 µM | > 1730 µM | 25.4 µM | 12 µM | > 1730 µM | > 1730 µM | > 1730 µM | > 1730 µM | > 1730 µM |
| CN(Cc1cnc2nc(N)nc(N)c2n1)c1ccc(C(=O)N[C@@H](CCC(=O)O)C(=O)O)cc1 [METHOTREXATE] | 0.03 µM | 0.02 µM |  |  | 0.03 µM |  |  | 0.03 µM | 0.03 µM |  | 0.02 µM |  | 0.04 µM |
| Nc1nc2c(ncn2COCCO)c(=O)[nH]1 [ACYCLOVIR] |  |  | > 1300 µM |  |  |  |  |  |  |  |  | 0.04 µM |  |
| NC(=O)c1nn([C@@H]2O[C@H](CO)[C@@H](O)[C@H]2O)cc1I | 20 µM | > 1350 µM | > 1350 µM | > 1350 µM | 27 µM | 120 µM | 20 µM | 8 µM | 40 µM | > 1350 µM | > 1350 µM | > 1350 µM | > 1350 µM |
| Cc1c(N)c(C(N)=O)nn1C1O[C@H](CO)[C@@H](O)[C@H]1O (stereo partly specified) | > 1840 µM | > 1840 µM | > 1840 µM | > 1840 µM | > 1840 µM | > 1840 µM | >1840 µM | > 1840 µM | > 1840 µM | > 1840 µM | > 1840 µM | > 1840 µM | > 1840 µM |
| Cc1c([N+](=O)[O-])c(C(N)=O)nn1C1O[C@H](CO)[C@@H](O)[C@H]1O (stereo partly specified) | > 1650 µM | > 1650 µM | > 1650 µM | > 1650 µM | 1490 µM | > 1650 µM | >1650 µM | > 1650 µM | > 1650 µM | > 1650 µM | > 1650 µM | > 1650 µM | > 1650 µM |
| COc1cccc2c1C(=O)c1c(O)c3c(c(O)c1C2=O)C[C@@](O)(C(=O)CO)C[C@@H]3O[C@H]1C[C@H](N)[C@H](O)[C@H](C)O1 [DOXORUBICIN] | 0.01 µM | 0.01 µM |  |  | 0.01 µM |  |  | 0.01 µM | 0.01 µM |  | 0.1 µM |  | 0.02 µM |
| N=C(N)N [GUANIDINE] |  |  |  |  |  |  |  |  |  | 125 µM |  |  |  |
| Cc1cn([C@H]2C[C@H](N=[N+]=[N-])[C@@H](CO)O2)c(=O)[nH]c1=O [ZIDOVUDINE] |  |  |  |  |  |  | 0.003 µM |  |  |  |  |  |  |
| CCCCCn1nnc2c(C)nn(C3O[C@H](CO)[C@@H](O)[C@H]3O)c2c1=O (stereo partly specified) |  | 1400 µM | > 1400 µM | > 1400 µM | 540 µM | > 1400 µM | >200 µM | 280 µM | 710 µM | > 1400 µM | > 1400 µM | > 1400 µM | > 1400 µM |
| NC(=O)c1nn(C2O[C@H](CO)[C@@H](O)[C@H]2O)cc1Br (stereo partly specified) | 50 µM | > 1550 µM | > 1550 µM | > 1550 µM | 20 µM | > 1550 µM | 12.2 µM | 4 µM | 50 µM | > 1550 µM | > 1550 µM | > 1550 µM | > 1550 µM |
| NC(=O)c1nn(C2O[C@H](CO)[C@@H](O)[C@H]2O)cc1N (stereo partly specified) | 550 µM | 1280 µM | > 1830 µM | > 1830 µM | 470 µM | > 1830 µM | >320 µM | 320 µM | 580 µM | > 1830 µM | > 1830 µM | > 1830 µM | > 1830 µM |
